Our source for the inhibition, IC50 and GI50 values is ChEMBL document CHEMBL1130998, “Structure-activity requirements for flavone cytotoxicity and binding to tubulin” (J Med Chem, 1998).

The target in assay [1] is T1, Tubulin (Bos taurus) (UniProt Q6B856+Q862L2+Q862F3). Put plainly: In vitro inhibition of binding of [3H]colchicine to tubulin (10 uM) at compound concentration of 5 mM. The assay is classed as protein assay.
Assay [2] concerns the target T1, Tubulin (Bos taurus). Put plainly: In vitro inhibition of binding of [3H]colchicine to tubulin (10 uM) at compound concentration of 50 mM. The assay is classed as protein assay.
Assay [3] concerns the target Tubulin. Put plainly: In vitro inhibitory activity against tubulin polymerization (10 uM). The assay is classed as protein-complex assay.
Assay [4] relates to Panel NCI-60 (60 carcinoma cell lines). The assay is described as follows: In vitro cytotoxic potency against NCI-60 human tumor cell line. The class given is functional.
Assay [5] shares this test system. The assay is described as follows: In vitro cytotoxic potency against NCI-60 human tumor cell line was determined. The assay is classed as functional. The gist of the method: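 Tested in the NCI primary in vitro human tumor cell screen. Potency was taken from the dose-response curves, which were also analysed for the differential cytotoxicity pattern typical of antimitotic standard agents.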

Structures are written as SMILES.

For `COc1ccc(-c2oc3c(OC)c(OC)c(OC)c(O)c3c(=O)c2OC)cc1O`, the values for the inhibition in assay [1] and in assay [2] were 59% and 89%, respectively. The compound also showed an IC50 in assay [3] of 830 nM. This compound also showed a GI50 in assay [4] of 130 nM.
Turning to `COc1ccc(-c2oc3cc(O)c(OC)c(O)c3c(=O)c2OC)cc1O` [CENTAUREIDIN], the inhibition in assay [1] turned out to be 35%; in assay [2] it was 76%. The compound also displayed an IC50 in assay [3] of 2000 nM. Moreover, the GI50 in assay [4] turned out to be 240 nM.
In the same order, the values of `COc1ccc(-c2oc3cc(O)cc(O)c3c(=O)c2OC)cc1O` are 43%, 75%, 3000 nM and 1700 nM.
With `COc1c(OC)c(OC)c2c(=O)cc(-c3ccc(NC(C)=O)cc3)oc2c1OC`, the GI50 in assay [5] was over 100000 nM.
